According to ChEMBL document CHEMBL1932924, “Design, synthesis, and biological evaluation of 4-phenylpyrrole derivatives as novel androgen receptor antagonists” (Bioorg Med Chem, 2012):
≈ marks a conversion by molar mass, not a printed value.

Experiments:
Androgen receptor [1] = molecular target: T1, Androgen receptor (Homo sapiens, UniProt P10275); test: Agonist activity at human androgen receptor expressed in COS7 cells assessed as luciferase activity after 24 hrs by reporter gene assay; type: functional, cell-based, COS-7
T1 sequence (P10275 whole entry): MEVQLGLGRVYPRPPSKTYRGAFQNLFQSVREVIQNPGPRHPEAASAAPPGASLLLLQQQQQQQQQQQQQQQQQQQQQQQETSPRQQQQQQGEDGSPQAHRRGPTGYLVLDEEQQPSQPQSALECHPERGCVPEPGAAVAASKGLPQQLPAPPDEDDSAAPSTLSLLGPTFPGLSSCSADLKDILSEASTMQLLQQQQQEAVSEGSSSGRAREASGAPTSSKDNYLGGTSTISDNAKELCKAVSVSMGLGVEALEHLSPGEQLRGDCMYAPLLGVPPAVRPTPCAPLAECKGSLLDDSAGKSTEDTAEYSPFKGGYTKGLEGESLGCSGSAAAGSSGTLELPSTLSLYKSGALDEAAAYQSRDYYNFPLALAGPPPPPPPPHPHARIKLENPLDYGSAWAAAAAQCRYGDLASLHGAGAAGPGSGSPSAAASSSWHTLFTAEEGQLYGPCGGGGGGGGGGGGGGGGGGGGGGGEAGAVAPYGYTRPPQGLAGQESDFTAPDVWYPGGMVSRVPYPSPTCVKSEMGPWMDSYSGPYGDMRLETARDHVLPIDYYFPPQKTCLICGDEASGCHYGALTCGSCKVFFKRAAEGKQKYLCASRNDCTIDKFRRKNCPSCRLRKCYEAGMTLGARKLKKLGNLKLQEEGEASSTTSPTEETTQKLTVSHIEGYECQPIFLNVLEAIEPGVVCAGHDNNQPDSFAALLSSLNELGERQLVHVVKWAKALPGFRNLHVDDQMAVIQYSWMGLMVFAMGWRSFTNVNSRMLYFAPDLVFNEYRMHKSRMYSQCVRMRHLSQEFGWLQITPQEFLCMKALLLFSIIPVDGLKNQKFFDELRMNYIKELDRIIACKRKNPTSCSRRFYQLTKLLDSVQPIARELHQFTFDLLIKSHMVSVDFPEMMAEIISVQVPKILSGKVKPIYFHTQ

Androgen receptor [2] = molecular target: T1, Androgen receptor; test: Displacement of [17-alpha-methyl-3H]-mibolerone from human androgen receptor expressed in HEK293 derived FreeStyle293F cells after 3 hrs; type: cell-based
Androgen receptor [3] = molecular target: T2, Androgen receptor (Homo sapiens, UniProt P10275, W742C); test: Antagonist activity at human androgen receptor W741C mutant expressed in COS7 cells assessed as inhibition of DHT-induced luciferase activity after 24 hrs by reporter gene assay; type: functional, cell-based, COS-7
Androgen receptor [4] = molecular target: T3, Androgen receptor (Homo sapiens, UniProt P10275, T878A); test: Antagonist activity at human androgen receptor T877A mutant expressed in COS7 cells assessed as inhibition of DHT-induced luciferase activity after 24 hrs by reporter gene assay; type: functional, cell-based, COS-7
Androgen receptor [5] = molecular target: T1, Androgen receptor; test: Antagonist activity at human androgen receptor expressed in COS7 cells assessed as inhibition of DHT-induced luciferase activity after 24 hrs by reporter gene assay; type: functional, cell-based, COS-7
Androgen receptor [6] = molecular target: T2, Androgen receptor; test: Agonist activity at human androgen receptor W741C mutant expressed in COS7 cells assessed as luciferase activity after 24 hrs by reporter gene assay; type: functional, cell-based, COS-7
Androgen receptor [7] = molecular target: T3, Androgen receptor; test: Displacement of [17-alpha-methyl-3H]-mibolerone from human androgen receptor T877A mutant expressed in HEK293 derived FreeStyle293F cells after 3 hrs; type: cell-based
Androgen receptor [8] = molecular target: T3, Androgen receptor; test: Agonist activity at human androgen receptor T877A mutant expressed in COS7 cells assessed as luciferase activity after 24 hrs by reporter gene assay; type: functional, cell-based, COS-7
[9] = Solubility in aqueous buffer solution at pH 6.8; type: physicochemical
Outline: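 DMSO stock added to aqueous buffer at pH 6.8 and incubated. Precipitate removed by filtration; filtrate concentration measured by HPLC.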

T3 sequence (P10275 whole entry T878A): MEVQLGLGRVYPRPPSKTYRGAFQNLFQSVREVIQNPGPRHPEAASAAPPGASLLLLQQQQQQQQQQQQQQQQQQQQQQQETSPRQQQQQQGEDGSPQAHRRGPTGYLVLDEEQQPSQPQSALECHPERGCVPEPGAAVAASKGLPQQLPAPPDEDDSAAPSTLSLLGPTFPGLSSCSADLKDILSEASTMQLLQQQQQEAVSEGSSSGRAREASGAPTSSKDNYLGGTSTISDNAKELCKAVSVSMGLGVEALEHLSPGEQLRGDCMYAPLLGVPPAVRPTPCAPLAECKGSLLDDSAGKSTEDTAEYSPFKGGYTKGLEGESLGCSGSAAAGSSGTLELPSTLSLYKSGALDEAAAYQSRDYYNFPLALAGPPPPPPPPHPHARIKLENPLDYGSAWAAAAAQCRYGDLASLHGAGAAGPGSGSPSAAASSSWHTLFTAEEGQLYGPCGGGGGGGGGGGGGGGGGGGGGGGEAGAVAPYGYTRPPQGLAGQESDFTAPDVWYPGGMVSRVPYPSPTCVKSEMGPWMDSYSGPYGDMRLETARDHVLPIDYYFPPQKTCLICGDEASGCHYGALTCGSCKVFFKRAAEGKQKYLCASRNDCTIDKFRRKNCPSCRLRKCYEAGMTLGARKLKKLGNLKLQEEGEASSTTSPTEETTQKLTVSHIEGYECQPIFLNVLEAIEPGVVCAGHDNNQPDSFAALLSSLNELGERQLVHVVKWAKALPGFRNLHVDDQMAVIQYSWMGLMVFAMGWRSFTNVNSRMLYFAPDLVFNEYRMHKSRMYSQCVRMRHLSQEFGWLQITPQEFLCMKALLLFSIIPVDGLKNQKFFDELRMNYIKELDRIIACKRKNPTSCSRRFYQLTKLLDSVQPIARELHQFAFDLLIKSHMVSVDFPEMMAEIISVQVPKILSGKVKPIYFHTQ
T2 sequence (P10275 whole entry W742C): as the sequence (P10275 whole entry T878A) above, with W742C, A878T counted along it

With `Cc1c(-c2ccc(C#N)cc2)c(C#N)cn1Cc1cnc(Cl)c(CO)c1` the EC50 (Androgen receptor [1]) was > 10 µM, the IC50 (Androgen receptor [2]) was 490 nM and the IC50 (Androgen receptor [3]) was 1.4 µM. The IC50 (Androgen receptor [4]) was 810 nM, the IC50 (Androgen receptor [5]) was 320 nM and the EC50 (Androgen receptor [6]) was > 10 µM. For the same compound, the IC50 (Androgen receptor [7]) was 1100 nM and the EC50 (Androgen receptor [8]) was > 10 µM.
With `CCOC(=O)c1c(C)[nH]c(C)c1-c1ccc([N+](=O)[O-])cc1` the EC50 (Androgen receptor [1]) was > 10 µM, the IC50 (Androgen receptor [2]) was 22 nM and the IC50 (Androgen receptor [3]) was 4.2 µM. The IC50 (Androgen receptor [4]) was 340 nM, the IC50 (Androgen receptor [5]) was 240 nM and the EC50 (Androgen receptor [6]) was > 10 µM. The IC50 (Androgen receptor [7]) was 34 nM and the EC50 (Androgen receptor [8]) was > 10 µM.
For `CCOC(=O)c1c(-c2ccc([N+](=O)[O-])cc2)c(C)n(CCc2ccccc2)c1C`, the EC50 (Androgen receptor [1]) was > 10 µM, the IC50 (Androgen receptor [2]) was 150 nM and the IC50 (Androgen receptor [3]) was > 10 µM. For the same compound, the IC50 (Androgen receptor [4]) was 970 nM, the IC50 (Androgen receptor [5]) was 4100 nM and the EC50 (Androgen receptor [6]) was > 10 µM. The IC50 (Androgen receptor [7]) was 52 nM and the EC50 (Androgen receptor [8]) was > 10 µM.
For `CCOC(=O)c1c(-c2ccc([N+](=O)[O-])cc2)c(C)n(C)c1C`, the EC50 (Androgen receptor [1]) was > 10 µM, the IC50 (Androgen receptor [2]) was 47 nM and the IC50 (Androgen receptor [3]) was 6.2 µM. The IC50 (Androgen receptor [4]) was 210 nM, the IC50 (Androgen receptor [5]) was 500 nM and the EC50 (Androgen receptor [6]) was > 10 µM. The IC50 (Androgen receptor [7]) was 30 nM and the EC50 (Androgen receptor [8]) was > 10 µM.
In the case of `CCOC(=O)c1c(-c2ccc([N+](=O)[O-])cc2)c(C)n(CC2CCCCC2)c1C`, the EC50 (Androgen receptor [1]) is reported as > 10 µM, the IC50 (Androgen receptor [2]) is reported as 310 nM and the IC50 (Androgen receptor [3]) is reported as 7.2 µM. For the same compound, the IC50 (Androgen receptor [4]) was 3700 nM, the IC50 (Androgen receptor [5]) was 3800 nM and the EC50 (Androgen receptor [6]) was > 10 µM. The IC50 (Androgen receptor [7]) was 350 nM and the EC50 (Androgen receptor [8]) was > 10 µM.
For `CCOC(=O)c1c(-c2ccc([N+](=O)[O-])cc2)c(C)n(S(=O)(=O)c2ccccc2)c1C`, the EC50 (Androgen receptor [1]) was > 10 µM, the IC50 (Androgen receptor [2]) was 130 nM and the IC50 (Androgen receptor [3]) was > 10 µM. The IC50 (Androgen receptor [4]) was 4700 nM, the IC50 (Androgen receptor [5]) was 4700 nM and the EC50 (Androgen receptor [6]) was > 10 µM. For the same compound, the IC50 (Androgen receptor [7]) was 62 nM and the EC50 (Androgen receptor [8]) was > 10 µM.
With `Cc1cc(-c2ccc([N+](=O)[O-])cc2)c(C)n1Cc1ccccc1` the EC50 (Androgen receptor [1]) was > 10 µM, the IC50 (Androgen receptor [2]) was 6.7 nM and the IC50 (Androgen receptor [3]) was 3.1 µM. The IC50 (Androgen receptor [4]) was 210 nM, the IC50 (Androgen receptor [5]) was 490 nM and the EC50 (Androgen receptor [6]) was > 10 µM. The IC50 (Androgen receptor [7]) was 2.2 nM and the EC50 (Androgen receptor [8]) was > 10 µM.
In the case of `Cc1c(C#N)c(-c2ccc(C#N)cc2)c(C)n1Cc1ccc(Cl)nc1`, the EC50 (Androgen receptor [1]) is reported as > 10 µM, the IC50 (Androgen receptor [2]) is reported as 9 nM and the IC50 (Androgen receptor [3]) is reported as 0.91 µM. It also gave an IC50 (Androgen receptor [4]) of 100 nM, an IC50 (Androgen receptor [5]) of 45 nM and a solubility [9] of 0.83 µg/mL (≈ 2.39 µM). The EC50 (Androgen receptor [6]) was > 10 µM, the IC50 (Androgen receptor [7]) was 24 nM and the EC50 (Androgen receptor [8]) was > 10 µM.
For `COC(=O)c1c(-c2ccc([N+](=O)[O-])cc2)c(C)n(Cc2ccccc2)c1C`, the EC50 (Androgen receptor [1]) was > 10 µM, the IC50 (Androgen receptor [2]) was 5 nM and the IC50 (Androgen receptor [3]) was 0.74 µM. The IC50 (Androgen receptor [4]) was 150 nM, the IC50 (Androgen receptor [5]) was 300 nM and the EC50 (Androgen receptor [6]) was > 10 µM. For the same compound, the IC50 (Androgen receptor [7]) was 3.8 nM and the EC50 (Androgen receptor [8]) was > 10 µM.
With `CCOC(=O)c1c(-c2ccc([N+](=O)[O-])cc2)c(C)n(Cc2ccccc2)c1C` the EC50 (Androgen receptor [1]) was > 10 µM, the IC50 (Androgen receptor [2]) was 5.5 nM and the IC50 (Androgen receptor [3]) was 3.2 µM. For the same compound, the IC50 (Androgen receptor [4]) was 160 nM, the IC50 (Androgen receptor [5]) was 340 nM and the EC50 (Androgen receptor [6]) was > 10 µM. For the same compound, the IC50 (Androgen receptor [7]) was 5.2 nM and the EC50 (Androgen receptor [8]) was > 10 µM.
With `COC(=O)c1c(-c2ccc(C#N)c(C(F)(F)F)c2)c(C)n(Cc2ccccc2)c1C` the EC50 (Androgen receptor [1]) was > 10 µM, the IC50 (Androgen receptor [2]) was 3.9 nM and the IC50 (Androgen receptor [3]) was 3.3 µM. The IC50 (Androgen receptor [4]) was 690 nM, the IC50 (Androgen receptor [5]) was 320 nM and the EC50 (Androgen receptor [6]) was > 10 µM. It also gave an IC50 (Androgen receptor [7]) of 4.7 nM and an EC50 (Androgen receptor [8]) of 5.4 µM.
